Test results as given in ChEMBL document CHEMBL1153769, “Novel modified steroid derivatives of androstanolone as chemotherapeutic anti-cancer agents” (Eur J Med Chem, 2009).

What was measured:
[1] = Antitumor activity in mouse EAC cells transplanted in Swiss albino mouse assessed as decrease in tumor volume at 25 mg/kg. ip dissolved in DMSO for 14 days measured after final dose by 18 hrs fasting; format: functional, Ehrlich; parameters: unit not given here; conditions: route intraperitoneal
Summary of the method: (§1)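 Mice (n = 5/group) given 2×10⁶ EAC cells in 0.2 ml i.p. Treatment was 25 mg/kg b.wt. i.p. in DMSO, every other day for 14 days. Animals were fasted 18 h after the last dose, then sacrificed. Tumour volume, haemoglobin, haematocrit, total WBC and body weight recorded. Normal and untreated EAC groups served as controls. Mean ± SE.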

[2] = species on record: Mus musculus; experiment: Toxicity in mouse EAC cells transplanted Swiss albino mouse assessed as induction of dizziness; format: organism-based; conditions: ehrlich
[3] = test system: HepG2; experiment: Antitumor activity against human HepG2 cells incubated with drug dissolved in DMSO after 48 hrs by MTT assay; format: functional, cell-based; conditions: HepG2, 48 h
Summary of the method: (§2)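 HepG2 cells (trypan blue viability >97%) grown in RPMI-1640 with L-glutamine and 10% fetal calf serum, seeded at 3×10³ cells/well. Compounds in olive oil or DMSO were tested at 10, 50 and 100 for 24, 48 and 72 h. MTT (0.5 mg/ml) added, formazan dissolved in DMSO, OD read at 570 nm (ref 690 nm). Reported as % growth inhibition vs control; run in triplicate.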

[4] = species on record: Mus musculus; experiment: Toxicity in mouse EAC cells transplanted Swiss albino mouse assessed as induction of hypothermia; format: organism-based; conditions: ehrlich
[5] = test system: Mus musculus; experiment: Toxicity in mouse EAC cells transplanted Swiss albino mouse assessed as change in hemoglobin content at 25 mg/kg. ip dissolved in DMSO for 14 days measured after final dose by 18 hrs fasting; format: organism-based, Ehrlich; parameters: dose 25 mg/kg, route intraperitoneal; conditions: in vivo; summary of the method: as §1
[6] = test system: Mus musculus; experiment: Toxicity in mouse EAC cells transplanted Swiss albino mouse assessed as change in hematocrit content at 25 mg/kg. ip dissolved in DMSO for 14 days measured after final dose by 18 hrs fasting; format: organism-based, Ehrlich; parameters: dose 25 mg/kg, route intraperitoneal; conditions: in vivo; summary of the method: as §1
[7] = test system: HepG2; experiment: Antitumor activity against human HepG2 cells incubated with drug dissolved in olive oil after 72 hrs by MTT assay; format: functional, cell-based; conditions: HepG2, 72 h; summary of the method: as §2
[8] = species on record: Mus musculus; experiment: Toxicity in mouse EAC cells transplanted Swiss albino mouse assessed as loss of appetite; format: organism-based; conditions: ehrlich
[9] = test system: Mus musculus; experiment: Toxicity in mouse EAC cells transplanted Swiss albino mouse assessed as change in total WBC content at 25 mg/kg. ip dissolved in DMSO for 14 days measured after final dose by 18 hrs fasting; format: organism-based, Ehrlich; parameters: dose 25 mg/kg, route intraperitoneal; conditions: in vivo; summary of the method: as §1
[10] = test system: HepG2; experiment: Antitumor activity against human HepG2 cells incubated with drug dissolved in DMSO after 72 hrs by MTT assay; format: functional, cell-based; conditions: HepG2, 72 h; summary of the method: as §2
[11] = test system: HepG2; experiment: Antitumor activity against human HepG2 cells incubated with drug dissolved in olive oil after 48 hrs by MTT assay; format: functional, cell-based; conditions: HepG2, 48 h; summary of the method: as §2
[12] = test system: Mus musculus; experiment: Toxicity in mouse EAC cells transplanted Swiss albino mouse assessed as decrease in body weight at 25 mg/kg. ip dissolved in DMSO for 14 days measured after final dose by 18 hrs fasting; format: organism-based, Ehrlich; parameters: dose 25 mg/kg, route intraperitoneal; scale not given: the % may be the effect or the level left; conditions: in vivo; summary of the method: as §1
[13] = species on record: Mus musculus; experiment: Toxicity in mouse EAC cells transplanted Swiss albino mouse assessed as induction of errection of hair; format: organism-based; conditions: ehrlich
[14] = test system: Mus musculus; experiment: Toxicity in mouse EAC cells transplanted Swiss albino mouse assessed as change in total WBC content at 20 mg/kg. ip dissolved in DMSO for 14 days measured after final dose by 18 hrs fasting; format: organism-based, Ehrlich; parameters: dose 20 mg/kg, route intraperitoneal; conditions: in vivo
Summary of the method: (§3)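 Reference-drug group (n = 5): mice given 2×10⁶ EAC cells in 0.2 ml i.p., then 20 mg/kg b.wt. for 14 days. Fasted 18 h after the last dose, then sacrificed. Tumour volume, haemoglobin, haematocrit, total WBC and body weight measured against normal and untreated EAC groups. Mean ± SE.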

[15] = test system: Mus musculus; experiment: Toxicity in mouse EAC cells transplanted Swiss albino mouse assessed as change in hematocrit content at 20 mg/kg. ip dissolved in DMSO for 14 days measured after final dose by 18 hrs fasting; format: organism-based, Ehrlich; parameters: dose 20 mg/kg, route intraperitoneal; conditions: in vivo; summary of the method: as §3
[16] = test system: Mus musculus; experiment: Toxicity in mouse EAC cells transplanted Swiss albino mouse assessed as decrease in body weight at 20 mg/kg. ip dissolved in DMSO for 14 days measured after final dose by 18 hrs fasting; format: functional, Ehrlich; parameters: scale not given: the % may be the effect or the level left; conditions: route intraperitoneal; summary of the method: as §3
[17] = Antitumor activity in mouse EAC cell transplanted in Swiss albino mouse assessed as decrease in tumor volume at 20 mg/kg. ip dissolved in DMSO for 14 days measured after final dose by 18 hrs fasting; format: functional, Ehrlich; conditions: route intraperitoneal; summary of the method: as §3

Row | Structure (SMILES) | Activity [1] | Activity [2] | IC50 [3] [µM] | Activity [4] | Activity [5] [%] | Activity [6] [%] | IC50 [7] [µM] | Activity [8] | Activity [9] | IC50 [10] [µM] | IC50 [11] [µM] | Activity [12] [%] | Activity [13] | Activity [14] | Activity [15] [%] | Activity [16] [%] | Activity [17] [mL⁻¹]
1 | CC(=O)O[C@H]1CC[C@H]2[C@@H]3CC[C@H]4CNC(=O)CC[C@]4(C)[C@H]3CC[C@]12C | 0 | Non-toxic | 42 | Non-toxic | 12.96 | 38.56 | 35 | Non-toxic | 6.46 /10'3mm'-3 | 40 | 47 | 20.33 | Non-toxic |  |  |  | 
2 | CC(=O)O[C@H]1CC[C@H]2[C@@H]3CC[C@H]4C/C(=N/n5c(-c6ccccc6)csc5=S)CC[C@]4(C)[C@H]3CC[C@]12C | 0 | Non-toxic | 85 | Non-toxic | 10.7 | 42.7 | 37 | Non-toxic | 5.66 /10'3mm'-3 | 90 | 47 | 20 | Non-toxic |  |  |  | 
3 | CC(=O)O[C@H]1CC[C@H]2[C@@H]3CC[C@H]4Cc5c(C#N)c(N)n(-c6ccccc6)c(=S)c5C[C@]4(C)[C@H]3CC[C@]12C | 0 | Non-toxic | > 100 | Non-toxic | 12.6 | 33.8 | 40 | Non-toxic | 5.75 /10'3mm'-3 | > 100 | 48 | 18 | Non-toxic |  |  |  | 
4 | O=c1[nH]cc(F)c(=O)[nH]1 [FLUOROURACIL] |  |  |  |  |  |  |  |  |  |  |  |  |  | 6.4 /10'3mm'-3 | 10.73 | 23 | 0
5 | COc1ccc(C2Oc3nc(N)c(C#N)c(N)c3C3=C2C[C@@]2(C)[C@@H](CC[C@@H]4[C@@H]2CC[C@]2(C)[C@@H](OC(C)=O)CC[C@@H]42)C3)cc1 (some centres undefined) | 0 | Non-toxic | 95 | Non-toxic | 12.65 | 38.3 | 41 | Non-toxic | 7.35 /10'3mm'-3 | > 100 | 48 | 21.5 | Non-toxic |  |  |  | 
6 | CC(=O)O[C@H]1CC[C@H]2[C@@H]3CC[C@H]4CC5=C(C[C@]4(C)[C@H]3CC[C@]12C)C(c1ccccc1)OC(N)=C5C#N (some centres undefined) | 0 | Non-toxic | 81 | Non-toxic | 12.5 | 36.6 | 30 | Non-toxic | 5.9 /10'3mm'-3 | 73 | 46 | 18.66 | Non-toxic |  |  |  | 
